≈ marks a conversion by molar mass, not a printed value.
Columns and labels:
Format in all cases: functional
Staphylococcus aureus = assay: Antibacterial activity against Staphylococcus aureus after 24 hrs by MTT assay
Procedure, shortened: (§1)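 Broth microdilution MIC in MH medium. Compounds from a 50 mg/mL DMSO stock were serially diluted in medium. Inoculum was about 10⁵ cfu/mL, each concentration in triplicate, incubated at 37 °C for 24 h. MIC was read visually, then confirmed by adding PBS with 2 mg/mL MTT and incubating 4–5 h at room temperature. A compound-free medium control checked for any MTT effect on growth.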

Escherichia coli = assay: Antibacterial activity against Escherichia coli after 24 hrs by MTT assay; procedure, shortened: as §1
Pseudomonas fluorescens = assay: Antibacterial activity against Pseudomonas fluorescens after 24 hrs by MTT assay; procedure, shortened: as §1
Bacillus subtilis = assay: Antibacterial activity against Bacillus subtilis after 24 hrs by MTT assay; procedure, shortened: as §1
Trichophyton rubrum = assay: Antifungal activity against Trichophyton rubrum after 48 hrs by MTT assay
Procedure, shortened: (§2)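 Antifungal MIC by microdilution in RPMI-1640 medium. Compounds came from a 50 mg/mL DMSO stock and were serially diluted. Inoculum was about 10⁵ cfu/mL, with triplicate wells per concentration, incubated at 37 °C for 48 h. MIC was judged visually, followed by PBS containing 2 mg/mL MTT for 4–5 h at room temperature for the colorimetric read. A compound-free control tested MTT interference.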

Aspergillus niger = assay: Antifungal activity against Aspergillus niger after 48 hrs by MTT assay; procedure, shortened: as §2
Candida albicans = assay: Antifungal activity against Candida albicans after 48 hrs by MTT assay; procedure, shortened: as §2

Structure (SMILES) | MIC (Staphylococcus aureus) [µg/mL] | MIC (Escherichia coli) [µg/mL] | MIC (Pseudomonas fluorescens) [µg/mL] | MIC (Bacillus subtilis) [µg/mL] | MIC (Trichophyton rubrum) [µg/mL] | MIC (Aspergillus niger) [µg/mL] | MIC (Candida albicans) [µg/mL]
NC[C@H]1O[C@H](O[C@H]2[C@H](O)[C@@H](O[C@H]3O[C@H](CO)[C@@H](O)[C@H](N)[C@H]3O)[C@H](N)C[C@@H]2N)[C@H](O)[C@@H](O)[C@@H]1O [KANAMYCIN] | 1 (≈ 2.06 µM) | 3.9 (≈ 8.05 µM) | 3.9 (≈ 8.05 µM) | 1 (≈ 2.06 µM) | – | – | –
O=c1c(-c2ccc(O)cc2)coc2cc(OCCCn3cnc4ccccc43)cc(O)c12 | > 50 | > 50 | > 50 | > 50 | > 50 | > 50 | > 50
O=c1c(-c2ccc(O)cc2)coc2cc(OCCNCc3ccco3)cc(O)c12 | > 50 | > 50 | > 50 | > 50 | > 50 | > 50 | > 50
O=c1c(-c2ccc(O)cc2)coc2cc(OCCCNCc3ccco3)cc(O)c12 | 3.4 (≈ 8.35 µM) | > 50 | 10.5 (≈ 25.8 µM) | 12.5 (≈ 30.7 µM) | > 50 | 45.5 (≈ 112 µM) | > 50
O=c1c(-c2ccc(O)cc2)coc2cc(OCCn3cnc4ccccc43)cc(O)c12 | > 50 | > 50 | > 50 | > 50 | > 50 | > 50 | > 50
O=c1c(-c2ccc(O)cc2)coc2cc(OCCCN3CCNCC3)cc(O)c12 | 40 (≈ 101 µM) | > 50 | > 50 | > 50 | > 50 | > 50 | > 50
CCCCN(CCCC)CCOc1cc(O)c2c(=O)c(-c3ccc(O)cc3)coc2c1 | 32.8 (≈ 77.1 µM) | > 50 | 37 (≈ 87 µM) | 30 (≈ 70.5 µM) | > 50 | 41.6 (≈ 97.8 µM) | > 50
CN1CCN(CCCCOc2cc(O)c3c(=O)c(-c4ccc(O)cc4)coc3c2)CC1 | 27.2 (≈ 64.1 µM) | > 50 | 37.4 (≈ 88.1 µM) | 30.3 (≈ 71.4 µM) | > 50 | > 50 | > 50
CCCN(CCC)CCCCOc1cc(O)c2c(=O)c(-c3ccc(O)cc3)coc2c1 | 10.5 (≈ 24.7 µM) | > 50 | 19.5 (≈ 45.8 µM) | 19.5 (≈ 45.8 µM) | > 50 | > 50 | > 50
O=c1c(-c2ccc(O)cc2)coc2cc(OCCCN3CCOCC3)cc(O)c12 | > 50 | > 50 | > 50 | > 50 | > 50 | > 50 | > 50
O=c1c(-c2ccc(O)cc2)coc2cc(OCCCCn3ccnc3)cc(O)c12 | > 50 | > 50 | > 50 | > 50 | > 50 | > 50 | > 50
O=c1c(-c2ccc(O)cc2)coc2cc(OCCN3CCCC3)cc(O)c12 | 49.6 (≈ 135 µM) | > 50 | 28.5 (≈ 77.6 µM) | > 50 | > 50 | 39.8 (≈ 108 µM) | > 50
O=c1c(-c2ccc(O)cc2)coc2cc(O)cc(O)c12 [GENISTEIN] | > 50 | > 50 | > 50 | > 50 | > 50 | > 50 | > 50
O=c1c(-c2ccc(O)cc2)coc2cc(OCCCn3ccnc3)cc(O)c12 | > 50 | > 50 | > 50 | > 50 | > 50 | > 50 | > 50
O=c1c(-c2ccc(O)cc2)coc2cc(OCCN3CCOCC3)cc(O)c12 | > 50 | > 50 | > 50 | > 50 | > 50 | > 50 | > 50
CCCCN(CCCC)CCCOc1cc(O)c2c(=O)c(-c3ccc(O)cc3)coc2c1 | 17.1 (≈ 38.9 µM) | > 50 | 18.5 (≈ 42.1 µM) | > 50 | > 50 | > 50 | > 50
O=c1c(-c2ccc(O)cc2)coc2cc(OCCCN3CCCCC3)cc(O)c12 | > 50 | > 50 | > 50 | > 50 | > 50 | > 50 | > 50
CN1CCN(CCCOc2cc(O)c3c(=O)c(-c4ccc(O)cc4)coc3c2)CC1 | > 50 | > 50 | > 50 | 43 (≈ 105 µM) | > 50 | > 50 | > 50
O=c1c(-c2ccc(O)cc2)coc2cc(OCCCCN3CCCC3)cc(O)c12 | 23.7 (≈ 59.9 µM) | > 50 | 23.1 (≈ 58.4 µM) | 38.5 (≈ 97.4 µM) | 48.5 (≈ 123 µM) | > 50 | > 50
O=c1c(-c2ccc(O)cc2)coc2cc(OCCBr)cc(O)c12 | > 50 | > 50 | > 50 | > 50 | > 50 | > 50 | > 50
O=c1c(-c2ccc(O)cc2)coc2cc(OCCN3CCNCC3)cc(O)c12 | 17.5 (≈ 45.8 µM) | > 50 | 23.5 (≈ 61.5 µM) | 47.5 (≈ 124 µM) | > 50 | > 50 | > 50
CCCCN(CCCC)CCCCOc1cc(O)c2c(=O)c(-c3ccc(O)cc3)coc2c1 | 1.7 (≈ 3.75 µM) | > 50 | 13.2 (≈ 29.1 µM) | 3.7 (≈ 8.16 µM) | > 50 | > 50 | > 50
O=c1c(-c2ccc(O)cc2)coc2cc(OCCCCBr)cc(O)c12 | > 50 | > 50 | > 50 | > 50 | > 50 | > 50 | > 50
CN1CCN(CCOc2cc(O)c3c(=O)c(-c4ccc(O)cc4)coc3c2)CC1 | 35.5 (≈ 89.5 µM) | > 50 | > 50 | > 50 | > 50 | > 50 | > 50
CC(=O)N1CCN(c2ccc(OCC3COC(Cn4ccnc4)(c4ccc(Cl)cc4Cl)O3)cc2)CC1 (centres undefined) [KETOCONAZOLE] | – | – | – | – | 3.9 (≈ 7.34 µM) | 7.8 (≈ 14.7 µM) | 3.9 (≈ 7.34 µM)
O=c1c(-c2ccc(O)cc2)coc2cc(OCCN3CCCCC3)cc(O)c12 | > 50 | > 50 | > 50 | > 50 | > 50 | > 50 | > 50
CCCN(CCC)CCCOc1cc(O)c2c(=O)c(-c3ccc(O)cc3)coc2c1 | 15.3 (≈ 37.2 µM) | > 50 | 45 (≈ 109 µM) | 32 (≈ 77.8 µM) | > 50 | > 50 | > 50
O=c1c(-c2ccc(O)cc2)coc2cc(OCCCN3CCCC3)cc(O)c12 | 18.5 (≈ 48.5 µM) | > 50 | 20.5 (≈ 53.7 µM) | 48.5 (≈ 127 µM) | 21.5 (≈ 56.4 µM) | 23.5 (≈ 61.6 µM) | 20.5 (≈ 53.7 µM)
